Tests used:
Assay type in all cases: cell-based
[1] = system: HeLa; experiment: Cytotoxicity against human HeLa cells at 1 to 10 uM after 24 hrs by MTS assay
Procedure, shortened: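 HeLa cells at ~80% confluence, uninfected, exposed to 1–100 μM PPMO or water (mock) in serum-free DMEM-F-12 (1:1) for 24 h. MTS reagent was added for 4 h and absorbance read at 492 nm. Viability was expressed as percent of water-treated cells (set to 100%), averaged over 12 wells.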

[2] = system: Vero; experiment: Cytotoxicity against African green monkey Vero cells at 10 uM after 24 hrs by MTS assay; settings: chlorocebus sabaeus
[3] = system: SK-N-MC; experiment: Cytotoxicity against human SK-N-MC cell at 10 uM after 24 hrs by MTS assay

Measured: Activity

Cc1cn([C@H]2CN(P(=O)(OC[C@@H]3CN(P(=O)(OC[C@@H]4CN(P(=O)(OC[C@@H]5CN(P(=O)(OC[C@@H]6CN(P(=O)(OC[C@@H]7CN(P(=O)(OC[C@@H]8CN(P(=O)(OC[C@@H]9CNC[C@H](n%10cnc%11c(=O)[nH]c(N)nc%11%10)O9)N(C)C)C[C@H](n9cnc%10c(N)ncnc%109)O8)N(C)C)C[C@H](n8cnc9c(=O)[nH]c(N)nc98)O7)N(C)C)C[C@H](n7cnc8c(N)ncnc87)O6)N(C)C)C[C@H](n6ccc(N)nc6=O)O5)N(C)C)C[C@H](n5ccc(N)nc5=O)O4)N(C)C)C[C@H](n4cnc5c(N)ncnc54)O3)N(C)C)C[C@@H](COP(=O)(N(C)C)N3C[C@@H](COP(=O)(N(C)C)N4C[C@@H](COP(=O)(N(C)C)N5C[C@@H](COP(=O)(N(C)C)N6C[C@@H](COP(=O)(N(C)C)N7C[C@@H](COP(=O)(N(C)C)N8C[C@@H](COP(=O)(N(C)C)N9C[C@@H](COP(=O)(N(C)C)N%10C[C@@H](COP(=O)(N(C)C)N%11C[C@@H](COP(=O)(N(C)C)N%12C[C@@H](COP(=O)(N(C)C)N%13C[C@@H](COP(=O)(N(C)C)N%14C[C@@H](COP(=O)(N(C)C)N%15C[C@@H](COP(=O)(N(C)C)N%16CCN(C(=O)[C@H](CS)NC(=O)[C@H](Cc%17ccccc%17)NC(=O)[C@H](Cc%17ccccc%17)NC(=O)[C@H](CCCNC(=N)N)NC(=O)[C@H](CCCNC(=N)N)NC(=O)[C@H](CCCNC(=N)N)NC(=O)[C@H](CCCNC(=N)N)NC(=O)[C@H](CCCNC(=N)N)NC(=O)[C@H](CCCNC(=N)N)NC(=O)[C@H](CCCNC(=N)N)NC(=O)[C@H](CCCNC(=N)N)NC(=O)[C@@H](N)CCCNC(=N)N)CC%16)O[C@@H](n%16ccc(N)nc%16=O)C%15)O[C@@H](n%15cnc%16c(N)ncnc%16%15)C%14)O[C@@H](n%14cnc%15c(N)ncnc%15%14)C%13)O[C@@H](n%13cnc%14c(N)ncnc%14%13)C%12)O[C@@H](n%12cnc%13c(=O)[nH]c(N)nc%13%12)C%11)O[C@@H](n%11cnc%12c(=O)[nH]c(N)nc%12%11)C%10)O[C@@H](n%10cc(C)c(=O)[nH]c%10=O)C9)O[C@@H](n9cnc%10c(N)ncnc%109)C8)O[C@@H](n8ccc(N)nc8=O)C7)O[C@@H](n7cnc8c(N)ncnc87)C6)O[C@@H](n6cc(C)c(=O)[nH]c6=O)C5)O[C@@H](n5cnc6c(N)ncnc65)C4)O[C@@H](n4cnc5c(=O)[nH]c(N)nc54)C3)O2)c(=O)[nH]c1=O (some centres undefined)
Non-toxic: all assays above

Cc1cn([C@H]2CNC[C@@H](COP(=O)(N(C)C)N3C[C@@H](COP(=O)(N(C)C)N4C[C@@H](COP(=O)(N(C)C)N5C[C@@H](COP(=O)(N(C)C)N6C[C@@H](COP(=O)(N(C)C)N7C[C@@H](COP(=O)(N(C)C)N8C[C@@H](COP(=O)(N(C)C)N9C[C@@H](COP(=O)(N(C)C)N%10C[C@@H](COP(=O)(N(C)C)N%11C[C@@H](COP(=O)(N(C)C)N%12C[C@@H](COP(=O)(N(C)C)N%13C[C@@H](COP(=O)(N(C)C)N%14C[C@@H](COP(=O)(N(C)C)N%15C[C@@H](COP(=O)(N(C)C)N%16C[C@@H](COP(=O)(N(C)C)N%17C[C@@H](COP(=O)(N(C)C)N%18C[C@@H](COP(=O)(N(C)C)N%19C[C@@H](COP(=O)(N(C)C)N%20C[C@@H](COP(=O)(N(C)C)N%21C[C@@H](COP(=O)(N(C)C)N%22C[C@@H](COP(=O)(N(C)C)N%23CCN(C(=O)[C@H](CS)NC(=O)[C@H](Cc%24ccccc%24)NC(=O)[C@H](Cc%24ccccc%24)NC(=O)[C@H](CCCNC(=N)N)NC(=O)[C@H](CCCNC(=N)N)NC(=O)[C@H](CCCNC(=N)N)NC(=O)[C@H](CCCNC(=N)N)NC(=O)[C@H](CCCNC(=N)N)NC(=O)[C@H](CCCNC(=N)N)NC(=O)[C@H](CCCNC(=N)N)NC(=O)[C@H](CCCNC(=N)N)NC(=O)[C@@H](N)CCCNC(=N)N)CC%23)O[C@@H](n%23cnc%24c(=O)[nH]c(N)nc%24%23)C%22)O[C@@H](n%22cnc%23c(=O)[nH]c(N)nc%23%22)C%21)O[C@@H](n%21ccc(N)nc%21=O)C%20)O[C@@H](n%20cnc%21c(=O)[nH]c(N)nc%21%20)C%19)O[C@@H](n%19cc(C)c(=O)[nH]c%19=O)C%18)O[C@@H](n%18ccc(N)nc%18=O)C%17)O[C@@H](n%17cc(C)c(=O)[nH]c%17=O)C%16)O[C@@H](n%16cc(C)c(=O)[nH]c%16=O)C%15)O[C@@H](n%15ccc(N)nc%15=O)C%14)O[C@@H](n%14ccc(N)nc%14=O)C%13)O[C@@H](n%13cnc%14c(N)ncnc%14%13)C%12)O[C@@H](n%12cc(C)c(=O)[nH]c%12=O)C%11)O[C@@H](n%11cnc%12c(=O)[nH]c(N)nc%12%11)C%10)O[C@@H](n%10cnc%11c(N)ncnc%11%10)C9)O[C@@H](n9cc(C)c(=O)[nH]c9=O)C8)O[C@@H](n8ccc(N)nc8=O)C7)O[C@@H](n7cnc8c(N)ncnc87)C6)O[C@@H](n6ccc(N)nc6=O)C5)O[C@@H](n5cnc6c(N)ncnc65)C4)O[C@@H](n4cnc5c(=O)[nH]c(N)nc54)C3)O2)c(=O)[nH]c1=O (some centres undefined)
Non-toxic: all assays above

Cc1cn([C@H]2CN(P(=O)(OC[C@@H]3CN(P(=O)(OC[C@@H]4CN(P(=O)(OC[C@@H]5CN(P(=O)(OC[C@@H]6CN(P(=O)(OC[C@@H]7CNC[C@H](n8cnc9c(=O)[nH]c(N)nc98)O7)N(C)C)C[C@H](n7ccc(N)nc7=O)O6)N(C)C)C[C@H](n6cnc7c(N)ncnc76)O5)N(C)C)C[C@H](n5cnc6c(N)ncnc65)O4)N(C)C)C[C@H](n4ccc(N)nc4=O)O3)N(C)C)C[C@@H](COP(=O)(N(C)C)N3C[C@@H](COP(=O)(N(C)C)N4C[C@@H](COP(=O)(N(C)C)N5C[C@@H](COP(=O)(N(C)C)N6C[C@@H](COP(=O)(N(C)C)N7C[C@@H](COP(=O)(N(C)C)N8C[C@@H](COP(=O)(N(C)C)N9C[C@@H](COP(=O)(N(C)C)N%10C[C@@H](COP(=O)(N(C)C)N%11C[C@@H](COP(=O)(N(C)C)N%12C[C@@H](COP(=O)(N(C)C)N%13C[C@@H](COP(=O)(N(C)C)N%14C[C@@H](COP(=O)(N(C)C)N%15C[C@@H](COP(=O)(N(C)C)N%16C[C@@H](COP(=O)(N(C)C)N%17C[C@@H](COP(=O)(N(C)C)N%18CCN(C(=O)[C@H](CS)NC(=O)[C@H](Cc%19ccccc%19)NC(=O)[C@H](Cc%19ccccc%19)NC(=O)[C@H](CCCNC(=N)N)NC(=O)[C@H](CCCNC(=N)N)NC(=O)[C@H](CCCNC(=N)N)NC(=O)[C@H](CCCNC(=N)N)NC(=O)[C@H](CCCNC(=N)N)NC(=O)[C@H](CCCNC(=N)N)NC(=O)[C@H](CCCNC(=N)N)NC(=O)[C@H](CCCNC(=N)N)NC(=O)[C@@H](N)CCCNC(=N)N)CC%18)O[C@@H](n%18cnc%19c(=O)[nH]c(N)nc%19%18)C%17)O[C@@H](n%17cc(C)c(=O)[nH]c%17=O)C%16)O[C@@H](n%16ccc(N)nc%16=O)C%15)O[C@@H](n%15cc(C)c(=O)[nH]c%15=O)C%14)O[C@@H](n%14cnc%15c(=O)[nH]c(N)nc%15%14)C%13)O[C@@H](n%13cc(C)c(=O)[nH]c%13=O)C%12)O[C@@H](n%12cc(C)c(=O)[nH]c%12=O)C%11)O[C@@H](n%11cc(C)c(=O)[nH]c%11=O)C%10)O[C@@H](n%10ccc(N)nc%10=O)C9)O[C@@H](n9cnc%10c(=O)[nH]c(N)nc%109)C8)O[C@@H](n8cc(C)c(=O)[nH]c8=O)C7)O[C@@H](n7cc(C)c(=O)[nH]c7=O)C6)O[C@@H](n6cc(C)c(=O)[nH]c6=O)C5)O[C@@H](n5cc(C)c(=O)[nH]c5=O)C4)O[C@@H](n4ccc(N)nc4=O)C3)O2)c(=O)[nH]c1=O (some centres undefined)
Non-toxic: all assays above
